15 compounds from ChEMBL document CHEMBL1157594, “Synthesis and evaluation of a set of 4-phenylpiperidines and 4-phenylpiperazines as D2 receptor ligands and the discovery of the dopaminergic stabilizer 4-[3-(methylsulfonyl)phenyl]-1-propylpiperidine (huntexil, pridopidine, ACR16)” (J Med Chem, 2010) can be followed below.

In assay [1] the test system is Rattus norvegicus. As to the kind of experiment: Reduction in spontaneous locomotor activity in Sprague-Dawley rat striatum at 10.5 umol/kg, sc relative to control. It counts as functional. Set-up: scale not given: the % may be the effect or the level left. The method in brief:
(§1)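 Locomotor activity was recorded in partly habituated rats from 15 to 60 min after injection, sampled at 25 Hz. It was expressed as a percentage of saline control.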

For assay [2], the system named is Rattus norvegicus. Kind of assay: Reduction in 3,4-dihydroxyphenylacetic acid level in Sprague-Dawley rat striatum at 10.5 umol/kg, sc relative to saline treated control. Set-up: scale not given: the % may be the effect or the level left. The class given is functional. In short, it runs like this:
(§2)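 Striatal DOPAC was measured by post-mortem biochemistry in rat striatum and expressed relative to saline-injected controls (n = 4). Significance was tested by Student's t test at P<0.05.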

Assay [3] deals with Rattus norvegicus. As to the kind of experiment: Reduction in amphetamine-induced locomotor activity in Sprague-Dawley rat striatum at 10.5 umol/kg, sc relative to control. The class given is functional. Set-up: scale not given: the % may be the effect or the level left. The method in brief:
(§3)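 Rats were pretreated with amphetamine at 1.5 mg/kg intraperitoneally. Locomotor activity was recorded from 15 to 60 min after injection, sampled at 25 Hz, and compared with amphetamine-pretreated controls (n = 4).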

The subject of assay [4] is Rattus norvegicus. Kind of assay: Reduction in 3,4-dihydroxyphenylacetic acid level in Sprague-Dawley rat striatum at 100 umol/kg, sc relative to saline treated control. It counts as functional. Set-up: scale not given: the % may be the effect or the level left. The method in brief:
(§4)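 Striatal DOPAC measured post-mortem after a single test-compound dose. Each level is expressed as a percentage of the saline-treated control, with n = 4. Significance was tested by Student's t test (P<0.05).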

Assay [5] concerns Rattus norvegicus. As to the kind of experiment: Reduction in spontaneous locomotor activity in Sprague-Dawley rat striatum at 100 umol/kg, sc relative to control. The class given is functional. Set-up: scale not given: the % may be the effect or the level left.
Assay [6] concerns Rattus norvegicus. As to the kind of experiment: Reduction in amphetamine-induced locomotor activity in Sprague-Dawley rat striatum at 100 umol/kg, sc relative to control. The class given is functional. Set-up: scale not given: the % may be the effect or the level left. The method in brief: (§5)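 Rats were pretreated with amphetamine (1.5 mg/kg intraperitoneally). Locomotor activity was recorded 15-60 min after test-compound injection, measured at 25 Hz and compared with amphetamine-pretreated controls, with n = 4.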

The subject of assay [7] is Rattus norvegicus. Kind of assay: Reduction in spontaneous locomotor activity in Sprague-Dawley rat striatum at 33 umol/kg, sc relative to control. The class given is functional. Set-up: scale not given: the % may be the effect or the level left.
Assay [8] has as its target T1, D(2) dopamine receptor (Homo sapiens, UniProt P14416). As to the kind of experiment: biochemical. The class given is cell-based, HEK293.
Assay [9] deals with T1, D(2) dopamine receptor. As to the kind of experiment: biochemical. The class given is cell-based, HEK293. The source holds these as a separate data set.
Assay [10] deals with Rattus norvegicus. As to the kind of experiment: Reduction in amphetamine-induced locomotor activity in Sprague-Dawley rat striatum at 33 umol/kg, sc relative to control. Set-up: scale not given: the % may be the effect or the level left. It counts as functional. The method in brief:
as §5

The subject of assay [11] is Rattus norvegicus. Kind of assay: Reduction in 3,4-dihydroxyphenylacetic acid level in Sprague-Dawley rat striatum at 33 umol/kg, sc relative to saline treated control. It counts as functional. Set-up: scale not given: the % may be the effect or the level left. In short, it runs like this:
as §4

Assay [12] deals with Rattus norvegicus. Kind of assay: Reduction in spontaneous locomotor activity in Sprague-Dawley rat striatum at 7.68 umol/kg, sc relative to control. It counts as functional. Set-up: scale not given: the % may be the effect or the level left. The method in brief:
as §1

Assay [13] concerns Rattus norvegicus. As to the kind of experiment: Reduction in 3,4-dihydroxyphenylacetic acid level in Sprague-Dawley rat striatum at 7.68 umol/kg, sc relative to saline treated control. It counts as functional. Set-up: scale not given: the % may be the effect or the level left. In short, it runs like this:
as §2

In assay [14] the test system is Rattus norvegicus. As to the kind of experiment: Reduction in amphetamine-induced locomotor activity in Sprague-Dawley rat striatum at 7.68 umol/kg, sc relative to control. The class given is functional. Set-up: scale not given: the % may be the effect or the level left. The method in brief:
as §3

Assay [15] has as its system Rattus norvegicus. As to the kind of experiment: Reduction in spontaneous locomotor activity in Sprague-Dawley rat striatum at 6.59 umol/kg, sc relative to control. It counts as functional. Set-up: scale not given: the % may be the effect or the level left.
Assay [16] concerns Rattus norvegicus. As to the kind of experiment: Reduction in 3,4-dihydroxyphenylacetic acid level in Sprague-Dawley rat striatum at 6.59 umol/kg, sc relative to saline treated control. The class given is functional. Set-up: scale not given: the % may be the effect or the level left. In short, it runs like this: as §4
Assay [17] relates to Rattus norvegicus. Kind of assay: Reduction in amphetamine-induced locomotor activity in Sprague-Dawley rat striatum at 50 umol/kg, sc relative to control. It counts as functional. Set-up: scale not given: the % may be the effect or the level left. In short, it runs like this: as §3
Assay [18] has as its system Rattus norvegicus. As to the kind of experiment: Reduction in amphetamine-induced locomotor activity in Sprague-Dawley rat striatum at 1 umol/kg, sc relative to control. Set-up: scale not given: the % may be the effect or the level left. The class given is functional. In short, it runs like this:
as §3

Assay [19] concerns Rattus norvegicus. As to the kind of experiment: Reduction in spontaneous locomotor activity in Sprague-Dawley rat striatum at 1 umol/kg, sc relative to control. Set-up: scale not given: the % may be the effect or the level left. The class given is functional. In short, it runs like this: as §1
The test system of assay [20] is Rattus norvegicus. As to the kind of experiment: Reduction in 3,4-dihydroxyphenylacetic acid level in Sprague-Dawley rat striatum at 1 umol/kg, sc relative to saline treated control. It counts as functional. Set-up: scale not given: the % may be the effect or the level left. In short, it runs like this: as §2
The test system of assay [21] is Rattus norvegicus. As to the kind of experiment: Reduction in 3,4-dihydroxyphenylacetic acid level in Sprague-Dawley rat striatum at 117 umol/kg, sc relative to saline treated control. It counts as functional. Set-up: scale not given: the % may be the effect or the level left. In short, it runs like this:
as §4

For assay [22], the system named is Rattus norvegicus. As to the kind of experiment: Reduction in spontaneous locomotor activity in Sprague-Dawley rat striatum at 117 umol/kg, sc relative to control. The class given is functional. Set-up: scale not given: the % may be the effect or the level left.

The structures appear in SMILES notation. pKi: −log10 of the molar value.

T1 sequence (P14416 whole entry): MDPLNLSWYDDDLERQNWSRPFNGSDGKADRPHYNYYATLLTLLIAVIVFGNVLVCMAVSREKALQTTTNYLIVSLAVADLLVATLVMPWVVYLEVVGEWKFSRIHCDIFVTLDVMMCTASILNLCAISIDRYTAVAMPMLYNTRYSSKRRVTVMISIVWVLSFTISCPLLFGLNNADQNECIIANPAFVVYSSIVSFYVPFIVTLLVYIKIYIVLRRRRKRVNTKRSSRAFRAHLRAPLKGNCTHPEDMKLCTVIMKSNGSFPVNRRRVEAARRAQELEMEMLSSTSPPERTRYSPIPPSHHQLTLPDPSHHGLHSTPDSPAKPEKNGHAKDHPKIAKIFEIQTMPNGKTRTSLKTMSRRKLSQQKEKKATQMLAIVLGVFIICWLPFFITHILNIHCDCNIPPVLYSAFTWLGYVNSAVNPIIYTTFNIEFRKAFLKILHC

Take `Cc1cc2c(s1)Nc1ccccc1N=C2N1CCN(C)CC1` [OLANZAPINE]: the Activity came to 17% with Rattus norvegicus [1], 362% in the assay with Rattus norvegicus [2] and 6% in the assay with Rattus norvegicus [3].
`Oc1cccc(N2CCN(Cc3ccccc3)CC2)c1`: the Activity in the assay on Rattus norvegicus [4] amounted to 108%; with Rattus norvegicus [5], 8%; in the assay on Rattus norvegicus [6] it was 10%.
As a reminder, the pKi is the Ki on a negative log10 scale, so that one unit is a factor of ten. Regarding `CCCN1CCN(c2cccc(O)c2)CC1`, the Activity in the assay with Rattus norvegicus [7] is listed as 31%; in the assay on Rattus norvegicus [10] it was 16%; in the assay on Rattus norvegicus [11], 261%. In addition, the pKi at D(2) dopamine receptor [8] is 7.16; at D(2) dopamine receptor [9], 6.14.
In the case of `O=c1[nH]c2cccc(N3CCN(Cc4cccc(-c5ccccc5)c4)CC3)c2o1` [BIFEPRUNOX], the results for the Activity in the assay with Rattus norvegicus [12], with Rattus norvegicus [13] and in the assay with Rattus norvegicus [14] were 7%, 152% and 5%, respectively.
As for `CCCN1CCC(c2cccc(O)c2)CC1`, the results for the pKi on D(2) dopamine receptor [8] and at D(2) dopamine receptor [9] were 6.46 and 5.59, respectively.
Regarding `O=C1CCc2ccc(OCCCCN3CCN(c4cccc(Cl)c4Cl)CC3)cc2N1` [ARIPIPRAZOLE], the Activity was determined as 2% in the assay with Rattus norvegicus [12], 150% in the assay with Rattus norvegicus [13] and 9% in the assay with Rattus norvegicus [14].
On to `CCCN1CCN(c2cccc(S(C)(=O)=O)c2)CC1`, for which the Activity in the assay with Rattus norvegicus [7] turned out to be 27%; with Rattus norvegicus [10], 6%; in the assay with Rattus norvegicus [11], 310%. Moreover, the pKi was 6.18 at D(2) dopamine receptor [8] and 5.92 at D(2) dopamine receptor [9].
In the case of `CCCN1CCC[C@@H](c2cccc(S(C)(=O)=O)c2)C1`, the Activity with Rattus norvegicus [4] was 260%; with Rattus norvegicus [5], 215%; in the assay with Rattus norvegicus [6], 37%. Moreover, the pKi at D(2) dopamine receptor [8] is 6.12; at D(2) dopamine receptor [9], 5.41.
Consider `CN1CCc2cccc3c2[C@H]1Cc1ccc(O)c(O)c1-3` [APOMORPHINE], for which the Activity in the assay with Rattus norvegicus [15] amounted to 7118%; with Rattus norvegicus [16], 77%.
In the case of `Oc1cccc(C2CCN(Cc3ccccc3)CC2)c1`, the Activity with Rattus norvegicus [7] was found to be 85%; in the assay with Rattus norvegicus [10], 12%; with Rattus norvegicus [11], 317%. Further, the values for the negative logarithm of the Ki (pKi) at D(2) dopamine receptor [8] and on D(2) dopamine receptor [9] were 7.46 and 6.55, respectively.
Consider `CS(=O)(=O)c1cccc(C2CCN(Cc3ccccc3)CC2)c1`, for which the figures for the Activity with Rattus norvegicus [7], in the assay with Rattus norvegicus [17] and with Rattus norvegicus [11] were 44%, 6% and 310%, respectively. Moreover, the pKi at D(2) dopamine receptor [8] was 6.41; at D(2) dopamine receptor [9] it was 6.08.
Regarding `CS(=O)(=O)c1cccc(N2CCN(Cc3ccccc3)CC2)c1`, the Activity in the assay with Rattus norvegicus [4] is listed as 248%; in the assay with Rattus norvegicus [5], 17%; in the assay on Rattus norvegicus [6], 15%. Moreover, the values for the negative-log Ki (pKi) at D(2) dopamine receptor [8] and on D(2) dopamine receptor [9] were 6.37 and 5.72, respectively.
On to `O=C(CCCN1CCC(O)(c2ccc(Cl)cc2)CC1)c1ccc(F)cc1` [HALOPERIDOL], for which the figures for the Activity in the assay on Rattus norvegicus [18], with Rattus norvegicus [19] and in the assay on Rattus norvegicus [20] were 1%, 7% and 425%, respectively.
With `CCCN1CCC[C@@H](c2cccc(O)c2)C1` [PRECLAMOL], the Activity in the assay with Rattus norvegicus [21] worked out at 175%; with Rattus norvegicus [22] it was 37%.
Regarding `CCCN1CCC(c2cccc(S(C)(=O)=O)c2)CC1` [PRIDOPIDINE], the figures for the Activity in the assay with Rattus norvegicus [4] and in the assay with Rattus norvegicus [5] were 265% and 262%, respectively. Further, the figures for the pKi at D(2) dopamine receptor [8] and on D(2) dopamine receptor [9] were 5.12 and 4.76, respectively.
